Screening data deposited in PubChem by several laboratories.
OX1R antag-1: OX1R (HCRTR1) antagonists, primary screen, fluorescence, CHO/OX1R cells, Fluo-8 calcium, orexin A | Orexin/Hypocretin receptor type 1 (Homo sapiens), O43613 | Fluo-8 calcium fluorescence | inhibition, % at 5 µM | hit rate 0.43% among 330,000;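 active means inhibition above its plate's threshold, mean inhibition of all tested compounds on the plate plus 3 SD, cut at about 37% in these data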;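 further: 0% = orexin A challenge wells and 100% = SB-334867-A antagonist wells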
Target sequence (O43613 whole entry, looked up): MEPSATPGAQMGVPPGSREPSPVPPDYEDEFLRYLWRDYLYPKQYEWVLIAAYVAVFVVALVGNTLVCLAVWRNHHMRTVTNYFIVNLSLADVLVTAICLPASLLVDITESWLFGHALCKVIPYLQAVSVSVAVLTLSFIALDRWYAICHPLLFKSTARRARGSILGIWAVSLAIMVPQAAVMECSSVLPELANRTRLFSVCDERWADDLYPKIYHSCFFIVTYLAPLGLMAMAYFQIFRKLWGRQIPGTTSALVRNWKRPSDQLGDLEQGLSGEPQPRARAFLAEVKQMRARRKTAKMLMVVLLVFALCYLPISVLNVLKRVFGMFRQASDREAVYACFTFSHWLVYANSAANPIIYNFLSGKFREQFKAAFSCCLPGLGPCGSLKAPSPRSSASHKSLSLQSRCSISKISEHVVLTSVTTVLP
MPTP inh: mitochondrial permeability transition pore inhibitors, primary screen, biochemical, isolated mouse mitochondria, absorbance | Ca2+ swelling absorbance, 30 min | inhibition, % at 10 µM | hit rate 1.4% among 360,000 | AID 602449, 2012;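 active means inhibition of 50% or more, scaled per plate between neutral and stimulator controls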;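 further: 0% = DMSO wells given calcium and 100% = 1 mM EGTA wells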
CHO parental Ca: ATP-evoked calcium signal inhibitors, parental CHO, primary screen, counter-screen for OX1R antagonist project, cell-based, fluorescence, Fluo-8 calcium dye. parental CHO-K1, ATP-induced calcium, Fluo-8 fluorescence. inhibition, % at 5.6 µM. hit rate 0.63% among 330,000. AID 463079, 2010;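 active means inhibition above that plate's mean sample inhibition plus 3 SD, cut at about 26% in these data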;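 further: 0% = ATP-challenged DMSO wells and 100% = DMSO wells without ATP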
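Test system: untransfected parental CHO cell line; also added: ATP stimulus; dosing: 5.6 µM, single dose; signal: calcium-sensitive Fluo-8 fluorescence; measure: percent inhibition of ATP-evoked calcium rise, normalized to controls; benchmarks: low control ATP plus DMSO, high control DMSO only; replication: one well per compound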
GPR7 antag: GPR7 receptor antagonists, primary screen, cell-based, fluorescence, single concentration; hit rate 1.1% among 290,000; GPR7-expressing cells, fluorescence antagonist assay; inhibition, % at 4.4 µM; Neuropeptides B/W receptor type 1 (Homo sapiens), P48145; in the data active means inhibition above about 16%, passing the limit was not always enough;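 further: cells stimulated with the agonist NPW; 0% = agonist with vehicle and 100% = vehicle without agonist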
OX1R antag-2: antagonists of human orexin 1 receptor (OX1R); OX1R-expressing cells, FRET antagonist read-out; inhibition, % at 6.6 µM; hit rate 1.8% among 330,000; in the data active means inhibition mostly above about 38%, no sharp cut-off; inactive means mostly below about 40%;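 further: 0% = agonist challenge alone and 100% = reference antagonist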
* hit, by the source's call. In the library only some 3.8% were active in any assay of this set; here they are far more common.

O=C(NCc1cccc(F)c1)c1cccc2c1C(=O)c1ccc(N3CCC(Cc4ccccc4)CC3)cc1S2(=O)=O was read as OX1R antag-1 40, MPTP inh 1, CHO parental Ca 42* and OX1R antag-2 15.
`Cc1cccc(NC(=O)CC2c3ccccc3Oc3ccccc32)c1` gave OX1R antag-1 -11, MPTP inh -1, CHO parental Ca -12, GPR7 antag 3 and OX1R antag-2 51*.
For CCCCc1cc(=O)oc2cc(OCc3nn[nH]n3)ccc12 the results were OX1R antag-1 -16, MPTP inh 1, CHO parental Ca -6, GPR7 antag -9 and OX1R antag-2 2.
For CCCN1C=CC(=C/C=C(\C#N)C(=O)OCC)C=C1 the results were OX1R antag-1 36, CHO parental Ca 33*, GPR7 antag 8 and OX1R antag-2 73*.
For OC(CNCCc1ccc(C(F)(F)F)cc1)COc1ccc2ccccc2c1 (stereo not given) the results were OX1R antag-1 15, MPTP inh -4, CHO parental Ca 48*, GPR7 antag 0 and OX1R antag-2 -5.
For CC(=O)NC(c1ccccc1)c1nc(-c2csc3ccccc23)cs1 (stereo not given) the results were MPTP inh -1.
For CCN(CC(=O)Nc1ccc(C(=O)OC)cc1)C1CCCCC1 the results were OX1R antag-1 -25, MPTP inh -2, CHO parental Ca -13, GPR7 antag -2 and OX1R antag-2 14.
`CN(C)CCCn1c(=O)n(CCc2ccccc2)c(=O)c2c3c(sc21)CCCCC3` gave OX1R antag-1 -24, MPTP inh -8, CHO parental Ca -24, GPR7 antag 12 and OX1R antag-2 1.
O=C1NC(=Nc2ccccc2Cl)S/C1=C\c1cc([N+](=O)[O-])ccc1O was read as OX1R antag-1 7, MPTP inh 6, CHO parental Ca 14, GPR7 antag -10 and OX1R antag-2 72*.
Screening COc1ccc(NC(=S)Nc2cccc(Cl)c2Cl)cc1OC returned OX1R antag-1 -28, MPTP inh 0, CHO parental Ca -20, GPR7 antag -2 and OX1R antag-2 23.
Screening Cc1ccc(N(CC(=O)NCc2ccc3c(c2)OCO3)S(=O)(=O)c2c(C)noc2C)cc1 returned OX1R antag-1 -8, MPTP inh 0, CHO parental Ca -20, GPR7 antag -8 and OX1R antag-2 60*.
For Cc1nc2cc(NC(=O)Nc3cccc4ccccc34)ccc2n1C the results were OX1R antag-1 -20, MPTP inh 1, CHO parental Ca -6, GPR7 antag -11 and OX1R antag-2 7.
`Cc1ccc(C(=O)CSc2nc3ccccc3c(=O)[nH]2)cc1C` gave OX1R antag-1 -8, MPTP inh 0, CHO parental Ca -29, GPR7 antag -9 and OX1R antag-2 48*.
COc1cc(C(C)=O)ccc1Oc1ncccn1 was read as OX1R antag-1 -6, MPTP inh 1, CHO parental Ca -8, GPR7 antag -7 and OX1R antag-2 32.
CCCSc1nc(C)cc(C)c1S(=O)(=O)c1ccccc1C was read as OX1R antag-1 54*, MPTP inh 2, CHO parental Ca 28, GPR7 antag -11 and OX1R antag-2 34.
Screening C=CCn1c(SCC(=O)Nc2ccc3c(c2)OCO3)nnc1-c1cc(Br)ccc1O returned OX1R antag-1 -15, MPTP inh 13, CHO parental Ca -23, GPR7 antag -15 and OX1R antag-2 65*.
Screening CC(C)Cn1c(-c2ccc(Br)cc2)c[nH]c1=S returned OX1R antag-1 -14, MPTP inh 0, CHO parental Ca -23, GPR7 antag 5 and OX1R antag-2 18.
Screening Cc1onc(-c2c(F)cccc2Cl)c1C(=O)N1CCc2ccccc21 returned OX1R antag-1 2, MPTP inh -3, CHO parental Ca -11, GPR7 antag -2 and OX1R antag-2 28.
`Cc1c(NC(=S)NC(=O)c2sc3ccccc3c2Cl)cccc1C(=O)O` gave OX1R antag-1 -6, MPTP inh -2, CHO parental Ca 1, GPR7 antag 4 and OX1R antag-2 4.
For CN(Cc1ccccc1)C(=O)c1ccc(NC(=O)Cc2ccc(NC(=O)C3CCCN(C(=O)C4CC4)C3)cc2)cc1 (stereo not given) the results were MPTP inh 4.
Screening Cc1cc(C)c(N=C2C(=O)Nc3ccccc32)c(C)c1 returned OX1R antag-1 8, MPTP inh 1, CHO parental Ca -6, GPR7 antag 12 and OX1R antag-2 38*.
For CN(C)CCCN1C(=O)c2cccc3c(Br)ccc(c23)C1=O the results were OX1R antag-1 -27, MPTP inh 0, CHO parental Ca -13, GPR7 antag 2 and OX1R antag-2 64*.
`C[n+]1cc(C(=O)N2CCCCC2)ccc1/C=C/c1c[nH]c2ccccc12` gave OX1R antag-1 0, MPTP inh -1, CHO parental Ca 5, GPR7 antag -2 and OX1R antag-2 69*.
For COC(=O)c1c(C)cc(O)cc1O the results were OX1R antag-1 -3, MPTP inh -3, CHO parental Ca -10 and OX1R antag-2 11.
Screening COC(=O)C1=C(COc2ccc(C=O)cc2OC)NC(=O)NC1c1cc(C)ccc1C (stereo not given) returned OX1R antag-1 -19, MPTP inh -1, CHO parental Ca -6, GPR7 antag -7 and OX1R antag-2 6.
`CN(/N=C\c1ccc(O)c(O)c1)c1nc(-c2ccccc2)cc(-c2ccccc2)n1` gave OX1R antag-1 -4, MPTP inh 8, CHO parental Ca 28*, GPR7 antag -9 and OX1R antag-2 11.
O=C(Cc1ccccc1[N+](=O)[O-])NNC(=O)c1ccncc1 was read as OX1R antag-1 9, MPTP inh 0, CHO parental Ca -2 and OX1R antag-2 15.
O=C(Nc1ccccc1)c1cc2ccc3ccccc3c2s1 was read as OX1R antag-1 -3, MPTP inh 48, CHO parental Ca -25, GPR7 antag -23 and OX1R antag-2 51*.
`Cc1cccc(Nc2sc(C(=O)c3cc4cc(Cl)ccc4o3)c(N)c2C#N)c1` gave OX1R antag-1 0, MPTP inh 1, CHO parental Ca -5, GPR7 antag -14 and OX1R antag-2 -3.
`CCOc1ccccc1C(=O)NCC(=O)O` gave OX1R antag-1 0, MPTP inh -1, CHO parental Ca -6, GPR7 antag -7 and OX1R antag-2 3.
C=CCN(Cc1nc(-c2ccccc2)no1)C(=O)c1ccco1 was read as OX1R antag-1 -2, MPTP inh 1, CHO parental Ca -9, GPR7 antag -3 and OX1R antag-2 13.
`Cc1cc(C)cc(OCC(=O)N2N=C(c3cccnc3)CC2(O)C(F)(F)F)c1` (stereo not given) gave OX1R antag-1 -3, MPTP inh 8, CHO parental Ca -3, GPR7 antag -5 and OX1R antag-2 5.
